Source: ChEMBL document CHEMBL5724801, “EUbOPEN Chemogenomics Library - Multiplex” (2024)
“And” between values parts separate entries of the source, which are not always exact repeats. Equal values may be shown once.

Test system: Fibroblast
Assay: Multiplex assay against human fibroblast
Assay type: toxicity, cell-based
Method in brief: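 With compound added, live cells were imaged on a CQ1 microscope at 37°C and 5% CO2; staining with Hoechst33342, BioTracker Green Microtubule Cytoskeleton Dye, MitoTracker Red and Annexin V Alexa Fluor 680 had been done at seeding. The CellPathfinder machine-learning gating scheme split cells into Hoechst high-intensity objects or normal cells, normal cells into healthy, pyknosed or fragmented nuclei, and pyknosed cells into mitotic or apoptotic. The tubulin, mitochondrial-mass and membrane-permeability phenotypes are per cents of healthy-nucleus cells.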

[1] = 12 h, 1 µM, compound concentration 1 uM
[2] = 12 h, 10 µM, compound concentration 10 uM
[3] = 24 h, 1 µM, compound concentration 1 uM
[4] = 24 h, 10 µM, compound concentration 10 uM
[5] = 48 h, 1 µM, compound concentration 1 uM
[6] = 48 h, 10 µM, compound concentration 10 uM

Cc1ccc(C(C)(O)c2nc3ccccc3s2)c(C)c1 (configuration not stated)
Population Apoptotic (%) [1]: 50% and 44%
Population Fragmented Nuclei (%) [1]: 8% and 22%
Population Healthy Nuclei (%) [1]: 78% and 48%
Population Hoechst High Intensity Objects (%) [1]: 0% and 5%
Population Membrane Permeable-Phenotype (%) [1]: 0% and 3%
Population Mitochondria Different-Phenotype (%) [1]: 5% and 6%
Population Mitotic Cells (%) [1]: 50% and 56%
Population Normal (%) [1]: 99% and 95%
Population Pyknosed Nuclei (%) [1]: 12% and 29%
Population Tubulin-Different-Phenotype (%) [1]: 29% and 36%
Total Cell Count [1]: 125 and 180
Population Apoptotic (%) [2]: 44% and 22%
Population Fragmented Nuclei (%) [2]: 11% and 31%
Population Healthy Nuclei (%) [2]: 72% and 43%
Population Hoechst High Intensity Objects (%) [2]: 1% and 7%
Population Membrane Permeable-Phenotype (%) [2]: 0% and 15%
Population Mitochondria Different-Phenotype (%) [2]: 5% and 6%
Population Mitotic Cells (%) [2]: 56% and 77%
Population Normal (%) [2]: 98% and 92%
Population Pyknosed Nuclei (%) [2]: 16% and 25%
Population Tubulin-Different-Phenotype (%) [2]: 24% and 60%
Total Cell Count [2]: 153 and 149
Population Apoptotic (%) [3]: 31% and 47%
Population Fragmented Nuclei (%) [3]: 13% and 25%
Population Healthy Nuclei (%) [3]: 73% and 54%
Population Hoechst High Intensity Objects (%) [3]: 0% and 5%
Population Membrane Permeable-Phenotype (%) [3]: 2% and 11%
Population Mitochondria Different-Phenotype (%) [3]: 7% and 5%
Population Mitotic Cells (%) [3]: 68% and 52%
Population Normal (%) [3]: 99% and 94%
Population Pyknosed Nuclei (%) [3]: 13% and 20%
Population Tubulin-Different-Phenotype (%) [3]: 22% and 43%
Total Cell Count [3]: 139 and 173
Population Apoptotic (%) [4]: 55% and 38%
Population Fragmented Nuclei (%) [4]: 13% and 27%
Population Healthy Nuclei (%) [4]: 74% and 46%
Population Hoechst High Intensity Objects (%) [4]: 4% and 6%
Population Membrane Permeable-Phenotype (%) [4]: 3% and 12%
Population Mitochondria Different-Phenotype (%) [4]: 6% and 9%
Population Mitotic Cells (%) [4]: 44% and 61%
Population Normal (%) [4]: 95% and 93%
Population Pyknosed Nuclei (%) [4]: 12% and 25%
Population Tubulin-Different-Phenotype (%) [4]: 24% and 61%
Total Cell Count [4]: 152 and 143
Population Apoptotic (%) [5]: 33% and 50%
Population Fragmented Nuclei (%) [5]: 16% and 28%
Population Healthy Nuclei (%) [5]: 73% and 57%
Population Hoechst High Intensity Objects (%) [5]: 4% and 3%
Population Membrane Permeable-Phenotype (%) [5]: 0% and 5%
Population Mitochondria Different-Phenotype (%) [5]: 3% and 6%
Population Mitotic Cells (%) [5]: 66% and 50%
Population Normal (%) [5]: 95% and 96%
Population Pyknosed Nuclei (%) [5]: 9% and 14%
Population Tubulin-Different-Phenotype (%) [5]: 16% and 39%
Total Cell Count [5]: 129 and 174
Population Apoptotic (%) [6]: 53% and 43%
Population Fragmented Nuclei (%) [6]: 22% and 34%
Population Healthy Nuclei (%) [6]: 68% and 53%
Population Hoechst High Intensity Objects (%) [6]: 7%
Population Membrane Permeable-Phenotype (%) [6]: 2% and 7%
Population Mitochondria Different-Phenotype (%) [6]: 6% and 7%
Population Mitotic Cells (%) [6]: 46% and 56%
Population Normal (%) [6]: 92%
Population Pyknosed Nuclei (%) [6]: 9% and 12%
Population Tubulin-Different-Phenotype (%) [6]: 27% and 64%
Total Cell Count [6]: 156 and 143

N#Cc1cc(F)cc(-c2nc(-c3ccc(F)cn3)no2)c1
Population Apoptotic (%) [1]: 28% and 38%
Population Fragmented Nuclei (%) [1]: 21% and 32%
Population Healthy Nuclei (%) [1]: 63% and 37%
Population Hoechst High Intensity Objects (%) [1]: 0% and 6%
Population Mitochondria Different-Phenotype (%) [1]: 5% and 6%
Population Mitotic Cells (%) [1]: 71% and 61%
Population Normal (%) [1]: 100% and 93%
Population Pyknosed Nuclei (%) [1]: 15% and 29%
Population Tubulin-Different-Phenotype (%) [1]: 22% and 48%
Total Cell Count [1]: 136 and 93
Population Apoptotic (%) [2]: 48% and 28%
Population Fragmented Nuclei (%) [2]: 15% and 42%
Population Healthy Nuclei (%) [2]: 67% and 32%
Population Hoechst High Intensity Objects (%) [2]: 1% and 8%
Population Membrane Permeable-Phenotype (%) [2]: 2% and 9%
Population Mitochondria Different-Phenotype (%) [2]: 5% and 12%
Population Mitotic Cells (%) [2]: 51% and 72%
Population Normal (%) [2]: 98% and 91%
Population Pyknosed Nuclei (%) [2]: 17% and 24%
Population Tubulin-Different-Phenotype (%) [2]: 23% and 36%
Total Cell Count [2]: 179 and 110
Population Apoptotic (%) [3]: 40% and 27%
Population Fragmented Nuclei (%) [3]: 19% and 39%
Population Healthy Nuclei (%) [3]: 68% and 38%
Population Hoechst High Intensity Objects (%) [3]: 2% and 7%
Population Mitochondria Different-Phenotype (%) [3]: 3%
Population Mitotic Cells (%) [3]: 60% and 72%
Population Normal (%) [3]: 97% and 92%
Population Pyknosed Nuclei (%) [3]: 11% and 22%
Total Cell Count [3]: 131 and 88
Population Apoptotic (%) [4]: 70% and 35%
Population Healthy Nuclei (%) [4]: 70% and 33%
Population Hoechst High Intensity Objects (%) [4]: 4% and 11%
Population Membrane Permeable-Phenotype (%) [4]: 0% and 5%
Population Mitochondria Different-Phenotype (%) [4]: 6% and 11%
Population Mitotic Cells (%) [4]: 29% and 65%
Population Normal (%) [4]: 95% and 88%
Population Pyknosed Nuclei (%) [4]: 16% and 18%
Population Tubulin-Different-Phenotype (%) [4]: 22% and 41%
Total Cell Count [4]: 170 and 120
Population Apoptotic (%) [5]: 61% and 50%
Population Fragmented Nuclei (%) [5]: 21% and 45%
Population Healthy Nuclei (%) [5]: 68% and 32%
Population Hoechst High Intensity Objects (%) [5]: 1% and 5%
Population Membrane Permeable-Phenotype (%) [5]: 0% and 3%
Population Mitochondria Different-Phenotype (%) [5]: 3% and 7%
Population Mitotic Cells (%) [5]: 38% and 50%
Population Normal (%) [5]: 98% and 94%
Population Pyknosed Nuclei (%) [5]: 9% and 22%
Population Tubulin-Different-Phenotype (%) [5]: 23% and 57%
Total Cell Count [5]: 137 and 85
Population Apoptotic (%) [6]: 84% and 50%
Population Fragmented Nuclei (%) [6]: 20% and 44%
Population Healthy Nuclei (%) [6]: 63% and 38%
Population Hoechst High Intensity Objects (%) [6]: 7% and 5%
Population Membrane Permeable-Phenotype (%) [6]: 0% and 15%
Population Mitochondria Different-Phenotype (%) [6]: 11% and 5%
Population Normal (%) [6]: 92% and 94%
Population Pyknosed Nuclei (%) [6]: 16% and 17%
Population Tubulin-Different-Phenotype (%) [6]: 28% and 50%
Total Cell Count [6]: 162 and 110
